Results reported in ChEMBL document CHEMBL1123708, “Resolved cis- and trans-2-amino-5-methoxy-1-methyltetralins: central dopamine receptor agonists and antagonists” (1987).
Calls of active or inactive are those of the source. The rule behind the calls is not given here.

Tests used:
[1] = target: T1, Dopamine receptor (Rattus norvegicus) (UniProt P25115+P19020+P30729+P18901+P61169); experiment: Ability to displace the DA receptor agonist DiPr-5,6-ADTN from rat striatal binding sites in vivo at a dose of 40 uM/kg by subcutaneous administration; format: organism-based
[2] = target: T1, Dopamine receptor (Rattus norvegicus); experiment: Ability to displace the Dopamine receptor agonist DiPr-5,6-ADTN from rat striatal binding sites in vivo at a dose of 10 uM/kg by subcutaneous administration; format: organism-based
Rattus norvegicus [3] = experiment: Change in rectal temperature induced by DiPr-5,6-ADTN at a dose of 40 umol/kg of compound by subcutaneous administration; format: functional
In short: (§1)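 Rats received DiPr-5,6-ADTN (0.25 μmol/kg sc) 100 min and test compound sc 40 min before death. Rectal temperature change (°C) was recorded between 60 and 100 min after DiPr-5,6-ADTN. Values are mean ± SEM, n = 4, with Student's t test vs DiPr-5,6-ADTN alone.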

Rattus norvegicus [4] = experiment: Change in rectal temperature induced by DiPr-5,6-ADTN at a dose of 10 umol/kg of compound by subcutaneous administration; format: functional; in short: as §1
Rattus norvegicus [5] = experiment: In vivo DOPA accumulation in non pre-treated rat limbic system following s.c. administration.; format: functional; settings: sc
In short: (§2)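 Rats without pretreatment received test drug sc 65 min and NSD 1015 (100 mg/kg ip) 30 min before death, with saline controls. DOPA was measured in limbic or striatal tissue. Dose for half-maximal change was estimated from 4-5-dose curves (n = 3-5), maximal level as % of control.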

Rattus norvegicus [6] = experiment: In vivo DOPA accumulation in non pre-treated rat striatal system following s.c. administration.; format: functional; settings: sc; in short: as §2
Rattus norvegicus [7] = experiment: In vivo DOPA accumulation in reserpine pretreated rat limbic system by subcutaneous administration; format: functional; settings: sc
In short: (§3)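 Rats received reserpine (5 mg/kg sc) 18 h, test drug sc 60 min and NSD 1015 (100 mg/kg ip) 30 min before death, with saline controls. Limbic or striatal DOPA was measured. Dose for half-maximal decrease was estimated from 4-7-dose curves (n = 3-5), minimal level as % of control.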

Rattus norvegicus [8] = experiment: In vivo DOPA accumulation in reserpine pretreated rat striatum system by subcutaneous administration; format: functional; settings: sc; in short: as §3
Rattus norvegicus [9] = experiment: Locomotory activity was determined in reserpine pretreated rats at a dose of 3.2 umol/kg by subcutaneous administration. Value is the accumulation counts/30 min; format: functional
In short: (§4)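 Rats were given reserpine 5 mg/kg sc 18 h beforehand, then test drug sc immediately before the activity session. Motor activity was recorded by photocells in motility meters as accumulated counts over 30 min, mean ± SEM, n = 3-4. Gross behaviour was watched for signs of stimulation. Reserpine-only controls were included.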

Rattus norvegicus [10] = experiment: Locomotory activity was determined in non pretreated rats at a dose of 13.4 umol/kg by subcutaneous administration; format: functional
In short: (§5)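 Untreated rats received test drug sc 5 min before a 30-min session in photocell motility meters, with accumulated counts recorded. Activity is expressed as percent of saline controls, mean ± SEM, n = 3-5. Gross behaviour was observed through a semitransparent mirror. Differences from saline controls were assessed by Student's t test.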

Rattus norvegicus [11] = experiment: Locomotory activity was determined in non pretreated rats at a dose of 3.2 umol/kg by subcutaneous administration; format: functional; in short: as §5
Rattus norvegicus [12] = experiment: Change in rectal temperature induced by DiPr-5,6-ADTN at a dose of 22 umol/kg of compound by subcutaneous administration; format: functional; in short: as §1
Rattus norvegicus [13] = experiment: Change in rectal temperature induced by DiPr-5,6-ADTN at a dose of 45 umol/kg of compound by subcutaneous administration; format: functional; in short: as §1
Rattus norvegicus [14] = experiment: In vivo DOPA accumulation in non pretreated rat limbic system by subcutaneous administration; I denotes inactive; format: functional, organism-based; in short: as §2
Rattus norvegicus [15] = experiment: In vivo DOPA accumulation in non pretreated rat striatum system by subcutaneous administration; I denotes inactive; format: functional, organism-based; in short: as §2
Rattus norvegicus [16] = experiment: Locomotory activity was determined in non pretreated rats at a dose of 52 umol/kg by subcutaneous administration; I denotes inactive; format: functional; in short: as §5
Rattus norvegicus [17] = experiment: Locomotory activity was determined in reserpine pretreated rats at a dose of 204 umol/kg by subcutaneous administration. Value is the accumulation counts/30 min; format: functional; in short: as §4
Rattus norvegicus [18] = experiment: Locomotory activity was determined in non pretreated rats at a dose of 3.2 umol/kg by subcutaneous administration; I denotes inactive; format: functional, organism-based; in short: as §5
[19] = target: T1, Dopamine receptor (Rattus norvegicus); settings: 22 uM
[20] = target: T1, Dopamine receptor (Rattus norvegicus); settings: 45 uM
[21] = target: T1, Dopamine receptor (Rattus norvegicus); experiment: Ability to displace the Dopamine receptor agonist DiPr-5,6-ADTN from rat striatal binding sites in vivo at a dose of 13 uM/kg by subcutaneous administration; format: organism-based
Rattus norvegicus [22] = experiment: Induced locomotor stimulation in non pre-treated rats by 13 umol/kg s.c. administration.; format: functional
Rattus norvegicus [23] = experiment: In vivo DOPA accumulation in reserpine pretreated rat limbic system by subcutaneous administration.; format: functional; settings: sc; in short: as §3
Rattus norvegicus [24] = experiment: In vivo DOPA accumulation in reserpine pretreated rat striatum system by subcutaneous administration.; format: functional; settings: sc; in short: as §3
Rattus norvegicus [25] = experiment: Locomotory activity was determined in non pretreated rats at a dose of 52 umol/kg by subcutaneous administration.; format: functional; in short: as §5
Rattus norvegicus [26] = experiment: Locomotory activity was determined in reserpine pretreated rats at a dose of 52 umol/kg by subcutaneous administration. Value is the accumulation counts/30 min; format: functional; in short: as §4
Rattus norvegicus [27] = experiment: Change in rectal temperature induced by DiPr-5,6-ADTN at a dose of 13 umol/kg of compound by subcutaneous administration; format: functional; in short: as §1
Rattus norvegicus [28] = experiment: Locomotory activity was determined in non pretreated rats at a dose of 0.32 umol/kg by subcutaneous administration; format: functional; in short: as §5
[29] = target: T1, Dopamine receptor (Rattus norvegicus); experiment: In vivo displacement of DiPr-5,6-ADTN from Dopamine receptors in rat striatum; format: organism-based
[30] = target: T1, Dopamine receptor (Rattus norvegicus); experiment: Ability to displace the Dopamine receptor agonist DiPr-5,6-ADTN from rat striatal binding sites in vivo at a dose of 52 uM/kg by subcutaneous administration; format: organism-based
Rattus norvegicus [31] = experiment: Induced locomotor stimulation was determined in non pretreated rats at a dose of 52 umol/kg by subcutaneous administration; format: functional; in short: as §5
Rattus norvegicus [32] = experiment: Induced locomotor stimulation in non pre-treated rats by 52 umol/kg s.c. administration.; format: functional
Rattus norvegicus [33] = experiment: Change in rectal temperature induced by DiPr-5,6-ADTN at a dose of 52 umol/kg of compound by subcutaneous administration; format: functional; in short: as §1

## CCCN(CCC)[C@H]1CCc2c(O)cccc2[C@H]1C
[1]
  Binding: 37%
[2]
  Binding: 90%
Rattus norvegicus [3]
  Body temp change: -0.2 °C
Rattus norvegicus [4]
  Body temp change: 0.1 °C
Rattus norvegicus [5]
  ED50: 0.84 µmol/kg
Rattus norvegicus [6]
  ED50: 0.84 µmol/kg
Rattus norvegicus [7]
  ED50: 0.3 µmol/kg
Rattus norvegicus [8]
  ED50: 0.34 µmol/kg
Rattus norvegicus [9]
  Activity: 121 counts/30 min
Rattus norvegicus [10]
  Activity: 171%
Rattus norvegicus [11]
  Activity: 65%

## CCCN(CCC)[C@H]1CCc2c(OC)cccc2[C@H]1C
Rattus norvegicus [12]
  Body temp change: 0.12 °C
Rattus norvegicus [13]
  Body temp change: 0.5 °C
Rattus norvegicus [14]
  ED50: inactive
Rattus norvegicus [15]
  ED50: inactive
Rattus norvegicus [7]
  ED50: 5.5 µmol/kg
Rattus norvegicus [8]
  ED50: 5.8 µmol/kg
Rattus norvegicus [16]
  Activity: inactive
Rattus norvegicus [17]
  Activity: 8 counts/30 min
Rattus norvegicus [18]
  Activity: inactive
[19]
  Binding: 106%
[20]
  Binding: 94%

## CCCN(CCC)[C@H]1CCc2c(O)cccc2[C@@H]1C
[21]
  Binding: 91%
Rattus norvegicus [22]
  Activity: 92%
Rattus norvegicus [23]
  ED50: 7.3 µmol/kg
Rattus norvegicus [24]
  ED50: 7.9 µmol/kg
Rattus norvegicus [25]
  Activity: 74%
Rattus norvegicus [26]
  Activity: 19 counts/30 min
Rattus norvegicus [11]
  Activity: 79%
Rattus norvegicus [27]
  Body temp change: -0.83 °C

## CN1CCc2cccc3c2[C@H]1Cc1ccc(O)c(O)c1-3 [APOMORPHINE]
Rattus norvegicus [7]
  ED50: 0.041 µmol/kg
Rattus norvegicus [8]
  ED50: 0.044 µmol/kg
Rattus norvegicus [9]
  Activity: 366 counts/30 min
Rattus norvegicus [28]
  Activity: 52%
Rattus norvegicus [11]
  Activity: 277%

## CCN(CC)[C@@H]1CCc2c(OC)cccc2[C@@H]1C
[29]
  Binding: 44%
[30]
  Binding: 28%
Rattus norvegicus [5]
  ED50: 5.5 µmol/kg
Rattus norvegicus [6]
  ED50: 2.9 µmol/kg
Rattus norvegicus [22]
  Activity: 40%
Rattus norvegicus [31]
  Activity: 14%
Rattus norvegicus [11]
  Activity: 100%
Rattus norvegicus [32]
  Activity: 46%
Rattus norvegicus [33]
  Body temp change: 1.4 °C
Rattus norvegicus [27]
  Body temp change: 1.2 °C
